6 molecules from ChEMBL document CHEMBL4706521, “Synthesis of indole inhibitors of silent information regulator 1 (SIRT1), and their evaluation as cytotoxic agents” (Eur J Med Chem, 2020) can be followed below.

Test [1] has as its target T1, NAD-dependent protein deacetylase sirtuin-2 (Homo sapiens, UniProt Q8IXJ6).
T1 sequence (Q8IXJ6 whole entry): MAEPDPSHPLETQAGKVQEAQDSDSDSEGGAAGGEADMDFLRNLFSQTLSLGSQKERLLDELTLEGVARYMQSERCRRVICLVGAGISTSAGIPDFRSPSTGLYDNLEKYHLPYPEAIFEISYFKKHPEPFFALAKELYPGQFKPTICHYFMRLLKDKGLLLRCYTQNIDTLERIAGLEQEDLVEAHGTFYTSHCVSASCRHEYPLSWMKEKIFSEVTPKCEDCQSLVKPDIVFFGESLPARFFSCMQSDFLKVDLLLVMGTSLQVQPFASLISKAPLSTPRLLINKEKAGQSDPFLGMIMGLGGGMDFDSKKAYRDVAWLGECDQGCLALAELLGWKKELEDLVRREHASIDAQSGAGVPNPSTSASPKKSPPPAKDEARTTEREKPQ
Briefly: Inhibition of recombinant human SIRT2 expressed in baculovirus infected SF9 cells expression system using RHKK(Ac)W-NH2 as substrate measured after 20 mins by HPLC method.

Another test has as its system K562. Briefly: Cytotoxicity against human K562 cells assessed as cell viability measured after 48 hrs by MTT assay. Format: functional, cell-based. The settings on record: K562, 48 h. An outline of the steps: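 Cells were seeded at 5×10^4 cells/mL and kept in suspension 2 h before dosing. Compounds were added from DMSO at final 0.01–100 μM (tenfold series) for 48 h. MTT was applied, then isopropanol-HCl, with OD read at 490 and 630 nm. IC50 was obtained from OD.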

For a further test, the system named is HEK-293T. Briefly: Cytotoxicity against human HEK293T cells assessed as cell viability measured after 48 hrs by MTT assay. Format: cell-based. On the technique in general: Formazan colour is commonly taken as a measure of viable cells.
For a further test, the system named is NCI-H460. The test is described as follows: Cytotoxicity against human NCI-H460 cells assessed as cell viability measured after 48 hrs by MTT assay. Type of test: functional, cell-based. The settings on record: NCI-H460, 48 h.
A further test has as its system HepG2. Briefly: Cytotoxicity against human HepG2 cells assessed as cell viability measured after 48 hrs by MTT assay. Format: functional, cell-based. The note with it: HepG2, 48 h.
The test system of the next test is HUVEC. The test is described as follows: Cytotoxicity against human HUVEC cells assessed as cell viability measured after 48 hrs by MTT assay. Type of test: cell-based. An outline of the steps:
(§1)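 Cells were seeded at 5×10^4 cells/mL and allowed to adhere for 24 h. Compounds in DMSO were tested at final 0.01, 0.1, 1, 10 and 100 μM for 48 h. MTT was then added, followed by isopropanol-HCl. OD was read at 570/630 nm, and IC50 was calculated from OD.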

The next test has as its system HT-29. The test is described as follows: Cytotoxicity against human HT-29 cells assessed as cell viability measured after 48 hrs by MTT assay. Type of test: functional, cell-based. The note with it: HT-29, 48 h. An outline of the steps: as §1
The next test deals with A549. The test is described as follows: Cytotoxicity against human A549 cells assessed as cell viability measured after 48 hrs by MTT assay. Type of test: functional, cell-based. The settings on record: A549, 48 h. The essentials:
as §1

Another test concerns MCF7. Briefly: Cytotoxicity against human MCF7 cells assessed as cell viability measured after 48 hrs by MTT assay. Format: functional, cell-based. The settings on record: MCF7, 48 h.
The next test deals with HCT-116. The test is described as follows: Cytotoxicity against human HCT-116 cells assessed as cell viability measured after 48 hrs by MTT assay. Format: functional, cell-based. The note with it: HCT-116, 48 h.
The target in test [2] is T2, NAD-dependent protein deacetylase sirtuin-1 (Homo sapiens, UniProt Q96EB6).
T2 sequence (Q96EB6 whole entry): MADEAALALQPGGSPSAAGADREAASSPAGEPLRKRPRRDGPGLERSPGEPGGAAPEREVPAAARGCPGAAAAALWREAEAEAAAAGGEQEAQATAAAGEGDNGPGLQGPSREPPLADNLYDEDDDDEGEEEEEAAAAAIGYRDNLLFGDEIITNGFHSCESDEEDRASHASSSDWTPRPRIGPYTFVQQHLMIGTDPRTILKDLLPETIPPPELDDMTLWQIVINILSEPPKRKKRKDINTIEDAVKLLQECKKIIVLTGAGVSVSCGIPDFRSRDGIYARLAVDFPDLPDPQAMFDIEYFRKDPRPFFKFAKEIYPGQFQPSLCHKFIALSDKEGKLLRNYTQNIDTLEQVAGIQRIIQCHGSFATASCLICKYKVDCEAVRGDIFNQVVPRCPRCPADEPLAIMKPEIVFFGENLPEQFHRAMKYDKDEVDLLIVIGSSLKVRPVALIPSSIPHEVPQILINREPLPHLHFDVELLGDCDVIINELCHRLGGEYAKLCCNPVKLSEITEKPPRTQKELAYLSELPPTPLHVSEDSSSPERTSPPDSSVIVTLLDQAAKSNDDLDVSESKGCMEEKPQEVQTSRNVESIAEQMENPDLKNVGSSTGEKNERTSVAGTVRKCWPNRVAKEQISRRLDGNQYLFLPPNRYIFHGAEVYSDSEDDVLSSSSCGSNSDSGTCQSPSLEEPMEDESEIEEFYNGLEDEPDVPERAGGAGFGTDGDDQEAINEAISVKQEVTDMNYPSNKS
Briefly: Inhibition of recombinant human SIRT1 (193 to 741 residues) expressed in Escherichia coli expression system using RHKK(Ac)W-NH2 as substrate measured after 2 hrs by HPLC method.

Test [3] deals with T3, NAD-dependent protein deacetylase sirtuin-2 (Homo sapiens) (UniProt Q8IXJ6).
T3 sequence (whole entry): T1 sequence (Q8IXJ6 whole entry)
The test is described as follows: Inhibition of recombinant human SIRT2 expressed in baculovirus infected SF9 cells expression system using RHKK(Ac)W-NH2 as substrate at 10 uM measured after 20 mins by HPLC method. The essentials: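 SIRT2 at about 100 nM (nominal) started the reaction, without preincubation, in kit buffer pH 8.0 with 2 mM NAD+ and 250 μM RHKK(Ac)W-NH2. Final DMSO was 1%. Reactions ran 20 min at 37 °C, keeping conversion at 2–8%, and were stopped with TFA. Substrate and product were separated by C18 HPLC (10–50% B gradient) and detected at 220 nm. Peak areas gave % conversion. Results were reported as IC50 (95% CI) or % inhibition (SD), from at least duplicates.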

Regarding `NC(=O)Cc1[nH]c2ccc(Cl)cc2c1Cc1ccccc1`, the IC50 in [1] turned out to be 0.93 µM.
As for `CC[C@@]1(O)C(=O)OCc2c1cc1n(c2=O)Cc2cc3ccccc3nc2-1` [CAMPTOTHECIN], the IC50 in the test with K562 is 0.32 µM; with HEK-293T, 5.65 µM; in the test with NCI-H460, 0.12 µM; in the test with HepG2, 0.04 µM; with HUVEC, < 0.01 µM; in the test with HT-29, > 100 µM. Besides, the IC50 in the test with A549 stood at 1.56 µM; with MCF7, 1.67 µM; in the test with HCT-116, 0.05 µM.
In the case of `NC(=O)Cc1cc2cc(Cl)ccc2[nH]1`, the IC50 with K562 was > 100 µM; in the test on HEK-293T, > 100 µM; in the test on NCI-H460, > 100 µM; with HepG2, > 100 µM; in the test with HUVEC, > 100 µM; in test [2], 90 µM. Besides, the IC50 in the test with HT-29, in the test on A549, in the test with MCF7 and in the test with HCT-116 was > 100 µM each time. Besides, the inhibition in test [3] was found to be 1.7%.
`NC(=O)Cc1[nH]c2ccc(Cl)cc2c1CC(N)=O`: the IC50 (in the test with K562; in the test on HEK-293T; in the test with NCI-H460; in the test on HepG2; in the test on HUVEC; in [2]) was > 100 µM throughout. The IC50 in the test on HT-29, with A549, in the test on MCF7 and in the test on HCT-116 was > 100 µM each time.
For `CCc1c(CC(N)=O)[nH]c2ccc(Cl)cc12`, the IC50 in the test with K562 is 87 µM; in the test with HEK-293T, 77 µM; in the test with NCI-H460, 70 µM; in the test on HepG2, > 100 µM; in the test with HUVEC, 58 µM; in test [2], 14 µM. Further, the 50% inhibitory concentration (IC50) in the test with HT-29 was > 100 µM; in the test on A549, > 100 µM; in the test with MCF7, > 100 µM; in the test on HCT-116, 52 µM. Moreover, the inhibition in [3] is -5.5%.
In the case of `NC(=O)C1CCCc2c1[nH]c1ccc(Cl)cc21` (configuration not stated), the IC50 is 60 µM with K562; 51 µM in the test with HEK-293T; 48 µM in the test on NCI-H460; 44 µM in the test on HepG2; 15 µM in the test on HUVEC; > 100 µM in the test with HT-29. For the same molecule, the values for the concentration for half-maximal inhibition (IC50) in the test with A549, in the test on MCF7 and in the test on HCT-116 were 29 µM, 37 µM and 37 µM, respectively. Besides, the inhibition in [3] stood at 84%.

As a reminder, the IC50 is the concentration at which inhibition is half-maximal. One may read the inhibition as the relative decrease from the control value, in per cent.
